IMP-1 inhibitor = blocks Pseudomonas aeruginosa IMP-1 metallo-beta-lactamase; AID 1556; 290,000 compounds, 0.45% hits; inhibition, % at 5.6 µM; purified IMP-1, nitrocefin hydrolysis, epi-absorbance fluorescence;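 active means inhibition above the mean plus 3 SD of all compounds in the same screening run, cut at about 4.5% in these data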
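system = purified recombinant IMP-1 beta-lactamase | amount = 0.2 nM IMP-1, as dispensed | medium = HEPES buffer pH 7.1 with ZnSO4 and Brij 35 | times = 25 °C, 15 min preincubation, 25 min reaction | detection = plate fluorescence quenching by hydrolysis product, ex 480/em 530 nm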
VIM-2 inhibitor = inhibitors of Pseudomonas aeruginosa VIM-2 metallo-beta-lactamase; purified VIM-2, nitrocefin hydrolysis, epi-absorbance fluorescence; inhibition, % at 5.6 µM; 290,000 compounds, 0.89% hits;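 active means inhibition above the mean of all tested compounds plus 3 SD, cutoff set per screening run, cut at about 7.5% in these data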;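 further: red hydrolysis product quenches plate fluorescence so inhibitors raise well fluorescence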
M18AAP inhibitor = PfM18AAP enzyme inhibition | inhibition, % at 7.35 µM | recombinant PfM18AAP, H-Glu-NHMec fluorogenic cleavage | 290,000 compounds, 1.2% hits;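 active means inhibition above the campaign mean inhibition over all tested compounds plus 3 SD, cut at about 28% in these data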
sPLA2-III inh = Inhibits HGIII-sPLA2 liposome hydrolysis, primary screen; QFRET BODIPY PC-A2 liposome hydrolysis, fluorescence; inhibition, % at 12.2 µM; 370,000 compounds, 0.56% hits; AID 743126;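 active means inhibition above mean plus 3 SD of compounds lying within the high and low control bounds, cut at about 19% in these data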
Target sequence (Q9NZ20 whole entry, looked up): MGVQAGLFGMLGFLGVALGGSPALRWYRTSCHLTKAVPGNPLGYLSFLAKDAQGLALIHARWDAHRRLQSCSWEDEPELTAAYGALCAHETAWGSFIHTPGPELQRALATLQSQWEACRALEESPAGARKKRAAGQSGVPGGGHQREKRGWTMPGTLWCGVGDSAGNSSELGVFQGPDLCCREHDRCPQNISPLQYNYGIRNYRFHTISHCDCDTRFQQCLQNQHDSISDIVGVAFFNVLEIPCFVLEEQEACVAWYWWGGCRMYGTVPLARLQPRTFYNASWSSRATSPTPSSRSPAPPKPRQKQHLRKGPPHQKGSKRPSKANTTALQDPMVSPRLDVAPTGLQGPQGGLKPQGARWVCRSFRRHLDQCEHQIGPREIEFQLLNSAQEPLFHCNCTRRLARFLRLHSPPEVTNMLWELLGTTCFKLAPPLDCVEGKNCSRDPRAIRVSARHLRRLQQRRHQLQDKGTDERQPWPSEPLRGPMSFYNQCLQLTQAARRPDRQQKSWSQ
Hits are given with their value; - = inactive; . = no result shown. Most compounds without a hit are left out; they make up all but 2.4% or so of the library.

SMILES | IMP-1 inhibitor | VIM-2 inhibitor | M18AAP inhibitor | sPLA2-III inh
COCCN=C1NN=C(c2ccc(NC(C)=O)cc2)CS1 | - | - | 28 | -
C[C@@H](NC(=O)Cn1ccc(N)nc1=O)c1cccc2ccccc12 | . | . | . | -
CC(=O)C1CCC2C3CC=C4CC(SC(=N)N)CCC4(C)C3CCC12C (stereo not given) | . | . | . | 37
CC(C)c1cc(C(=O)OCC(=O)N2CCN(C(=O)c3ccco3)CC2)c(O)c(C(C)C)c1 | - | - | - | -
CNNC(=S)Nc1cccc(C(F)(F)F)c1 | - | - | 29 | -
CCCn1c2ccccc2c2cnn(CC(=O)N3CCN(C4CCCCC4)CC3)c(=O)c21 | - | 7.8 | - | .
CN1C(=O)CC(Nc2cccc3cccc(N)c23)C1=O (stereo not given) | - | - | - | .
CCOC(=O)[C@]12CCCC=C1N(CCCOC)C(=O)[C@@H]2CC(=O)NCCCCc1ccccc1 | . | . | . | -
CC(=O)Nc1ccc2cc3ccc(NC(C)=O)cc3nc2c1 | - | 8.4 | - | -
CCOCCCNC(=S)NNC(=O)CCn1nc(C)c(Br)c1C | - | - | - | .
Cc1c(OCC(=O)NC(Cc2ccc(Cl)cc2)C(=O)O)ccc2c3c(c(=O)oc12)CCCC3 (stereo not given) | - | - | - | -
CCOC(=O)c1c(C)nc2sc3c(=O)n(-c4ccc(C(C)=O)cc4)cnc3c2c1-c1ccc(OC)cc1 | - | - | - | -
COc1ccc(-c2n[nH]c(=S)n2-c2ccccc2C)cc1 | - | 8.8 | - | -
O=C(NCc1ccccc1)C1(C(=O)C2CC2)CC(c2ccccn2)=NO1 (stereo not given) | . | . | . | -
CCN1CCN(C(=O)c2ccc(C(F)(F)F)cc2)CC1 | - | - | - | -
Cc1ccc2c(CC(=O)Nc3ccc(N4CCN(C)CC4)cc3C)coc2c1 | 7.0 | - | - | -
Cc1nnc(SCC(=O)Nc2sc3c(c2C(N)=O)CCCC3)[nH]c1=O | - | - | 29.4 | -
CCn1c2ccccc2c2cc(NC(=O)COC(=O)c3cc(Cl)cc(Cl)c3)ccc21 | . | . | . | -
CCN(CC)C(=O)CSc1nnc(-c2cc3ccccc3cc2O)n1CC | - | 10 | - | -
CC(=O)N(c1ccccc1)C1SC(=O)N(c2ccccc2)C1=O (stereo not given) | 6.5 | - | - | -
O=C(O)c1cccc2c1Cc1cc(Cl)ccc1-2 | . | . | . | -
COc1cccc(/C=N/Nc2nn3cnnc3c3ccccc23)c1O | - | - | 31 | -
CNc1ccc(Br)cc(C(=O)/C=C/c2ccc3c(c2)OCO3)c1=O | 9.2 | - | 28 | -
CCOC(=O)C1(C)CCN1C(=O)c1ccc(N(C)C)cc1 (stereo not given) | . | . | . | -
Cc1cccn2c(=O)c3cc(C(=O)NCC4CCCO4)c(=N)n(Cc4cccnc4)c3nc12 (stereo not given) | - | - | - | -
SMILES | IMP-1 inhibitor | VIM-2 inhibitor | M18AAP inhibitor | sPLA2-III inh
CN(c1ccccc1)S(=O)(=O)c1cccc(C(=O)NCCc2ccc(O)c(O)c2)c1 | - | - | 40 | -
COc1ccc(-c2n[nH]c(=S)n2Cc2ccccc2)cc1OC | - | 7.8 | - | -
CCC(CC)C(C(=O)NCc1ccccc1)N(C)Cc1ccc(Cl)c(Cl)c1 (stereo not given) | . | . | . | -
N=c1c(C(=O)NCC2CCCO2)cc2c(=O)n3ccccc3nc2n1Cc1ccc(F)cc1 (stereo not given) | - | 9.7 | - | -
CN1CCc2nc3sc(C(=O)NCc4ccccc4)c(N)c3cc2C1 | - | - | 29 | -
Cc1ccc(S(=O)(=O)/N=C2/C=C(Sc3ncn[nH]3)C(=O)c3ccccc32)c(C)c1 | - | - | 37.7 | .
Cc1nc(SCc2nc3ccccc3[nH]2)c2oc3ccccc3c2n1 | - | 13.2 | - | -
COC(=O)c1cc(-c2ccc(F)cc2OCc2ccccc2)c(=O)n2c1CCC2 | . | . | . | -
CN1C(=O)CS(=O)c2ccc(C(=O)NCCC3=CCCCC3)cc21 (stereo not given) | - | - | 29.5 | -
CC(=O)Nc1ccc(NC(=O)CCCSc2nc3ccccc3[nH]2)cc1 | 7.8 | - | - | -
O=C(NCCN1CCN(c2ccccc2)CC1)c1cccn2c(=O)c3cc(Cl)ccc3nc12 | - | 8.2 | - | -
CCn1c(=S)sc2c(=O)n(CC(=O)NCCCc3ccccc3)c(C)nc21 | 12 | - | - | -
CCCC#Cc1ccc(CC[C@H]2O[C@H]3CC[C@@H](CO)O[C@H]3C[C@H]2NC(=O)CN2CCOCC2)cc1 | . | . | . | -
CCCCNC(=S)Nc1ccc2nc3n(c(=O)c2c1)CCCCC3 | - | - | - | -
COc1ccc(C(N)c2nccc3cc(OC)c(OC)cc23)cc1OC (stereo not given) | - | 7.8 | - | .
Cc1c(CC(=O)O)c(=O)oc2c(C)c(OCc3ccccc3Br)ccc12 | 6.9 | - | - | -
CCOc1ccccc1NC(=O)CCS(=O)(=O)c1ccc(OC)cc1 | - | - | - | -
NC(=O)COC(=O)c1cccc2c1-c1ccccc1C2=O | - | 7.9 | - | -
CCn1c(C)nc2cc(C(=O)NNC(=O)Nc3cccc(Cl)c3)ccc21 | - | - | 31 | -
C=CCNC(=O)N1CCC(c2nc3ccc(Cl)cc3[nH]2)CC1 | . | . | . | -
CCCCN(CC)CCNC(=O)c1ccc2c(Cl)c3c(nc2c1)CCC3 | - | - | - | -
Cc1c(OCC(=O)N[C@@H](Cc2ccccc2)C(=O)O)ccc2c1oc(=O)c1ccccc12 | - | 12 | - | -
O=C(O)C1C2C=CC3(O2)C1C(=O)N1c2ccccc2C2OCCC2C13 (stereo not given) | - | 11 | - | -
O=C(Cn1nnc(-c2ccccc2F)n1)Nc1ccc(S(=O)(=O)NC2CCCC2)cc1 | 5.0 | - | - | -
COc1ccc(N2CCN(CCNS(=O)(=O)c3ccc(F)cc3)CC2)cc1 | . | . | . | -
SMILES | IMP-1 inhibitor | VIM-2 inhibitor | M18AAP inhibitor | sPLA2-III inh
COc1ccc([N+](=O)[O-])cc1NC(=O)C(C)N(C)Cc1ccc(Br)cc1 (stereo not given) | - | - | - | -
NC(=S)N/N=C1\CCOc2ccc(F)cc21 | - | - | - | -
CCCCn1c(N)c(N(CC(C)C)C(=O)C2CC(=O)N(Cc3ccco3)C2)c(=O)[nH]c1=O (stereo not given) | - | - | - | -
Nc1ccc2c(c1)C(=O)c1ccc(N)cc1-2 | . | . | . | -
CN1CCN(c2nc(-c3cccc([N+](=O)[O-])c3)nc3ccccc23)CC1 | - | 8.6 | - | -
CCOc1ccccc1NC(=S)Nc1ccccc1F | - | - | - | -
CC1CCN(CCCNC(=O)C2CCC(CNS(=O)(=O)c3ccccc3)CC2)CC1 (stereo not given) | - | - | - | -
COc1ccc(C(=O)c2coc3c2C(=O)C(=O)c2ccccc2-3)cc1 | 12 | - | - | -
O=C(Cn1c(=O)c2cccn2c2cccnc21)NCCCN1CCN(c2ccc(Cl)cc2)CC1 | . | . | . | -
CCOC(=O)N(C)[C@H]1C[C@H]2c3[nH]c4ccccc4c3CCN2C(=O)[C@H]1[C@H](C)O | . | . | . | -
CCOC(=O)C[n+]1c(C)csc1C | - | - | 30 | -
COc1cc(OC)cc(-c2n[nH]c(=S)n2-c2ccc3c(c2)OCO3)c1 | - | 8.7 | 32 | -
CCOC(=O)c1cccc(NC(=O)CN(C)S(=O)(=O)c2ccc(Cl)s2)c1 | . | . | . | -
O=C(O)c1cccc(S(=O)(=O)NCC(=O)N2CCN(c3ccccn3)CC2)c1 | . | . | . | -
COCCCNC(=S)NNC(=O)Cn1nc(C)c(Br)c1C | - | - | 30 | -
O=C(CN1CCN(c2ccc(F)cc2)CC1)Nc1ccc2c(c1)OCCO2 | - | - | - | -
